Hsp70 act = Hsp70 transcriptional activation, primary screen | HeLa Hsp70 promoter luciferase reporter, luminescence; scaled: vehicle 0, proteasome-inhibitor control 100% | activation, % at 10 µM | 200,000 tested, 0.04% active | AID 1203;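 active = activation above the mean across all tested compounds plus 3 SD, cutoff set per campaign, cut at about 5.5% in these data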
PolyA inh = inhibitors of polyadenylation in S. cerevisiae; S. cerevisiae SKY197-pL101 polyadenylation reporter, beta-gal luminescence; efflux-impaired pdr1/pdr3 knockout yeast; score 100 = 6 SD above DMSO; activity score, % at 12 µM; 300,000 tested, 0.02% active; AID 1875;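 active = lowest replicate activity score at least 50, where 100 means six control SD above control mean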;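 also: yeast exposed to compound for 9 h at 30 °C; higher score means more reporter readthrough which indicates perturbed polyadenylation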
PERK inh = inhibitors of human PERK kinase | 220,000 tested, 0.17% active | Q9NZJ5 | inhibition, % at 5.6 µM | CHO PERK-DD fusion, SEAP luminescence translation reporter;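 active = inhibition above the mean inhibition of all tested compounds plus 3 SD, set separately per screening campaign, cut at about 2.9% in these data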;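 also: PERK kinase domain activated by AP20187 dimerizer at 100 nM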
HSF1 inh = HSF1 inhibition | AID 2098 | NIH3T3-HGL HSE-luciferase, MG132-induced, luminescence 8 h; active compounds read low | activity change, negative = inhibition, % at 7.5 µM (by protocol) | 300,000 tested, 0.77% active;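 active = more than half of replicate wells show activity change below -50%, luminescence cut by over half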;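 also: luciferase reports HSF-1 transcriptional activity via heat shock element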
STAT3 act = STAT3 signaling activation; 190,000 tested, 0.91% active; activation (% of control), % at 5.6 µM; U3A cells, IL-6 STAT3-luciferase reporter, luminescence; 100% = signal with IL-6 EC80 alone; AID 871;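 active = activation above the screen-wide mean of compound activation plus 3 SD, cut at about 130% in these data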
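Test system: STAT3-luciferase reporter U3A cells; Detection: reporter luminescence signal; Times: 1 h compound pre-exposure, 6 h IL-6 stimulation, 37 °C; Benchmarks: IL-6-only high control; Also added: IL-6 stimulus at 33 ng/mL final.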
AHR act = activates the human aryl hydrocarbon receptor; AID 2796; activation, % at 5 µM; 320,000 tested, 2.5% active; AHR-responsive luciferase reporter cells, luminescence; in the data active = activation above about 47%
A number is an active result. Hits are enriched below; roughly 3.6% of the tested compounds scored in any of these assays.

Cc1cc(C(F)(F)F)c(C#N)c(SCC(=O)NC(C)(C)C)n1 was read as Hsp70 act inactive, PolyA inh inactive, PERK inh inactive, HSF1 inh inactive, STAT3 act inactive and AHR act inactive.
O=C(Cn1ccc(NC(=O)OCc2ccccc2)nc1=O)NCc1ccc2[nH]ccc2c1 was read as AHR act inactive.
CCc1ccc(NC(=O)C2CCC(CNC(=O)[C@@H]3Cc4ccccc4CN3)CC2)cc1 (stereo partly specified) was read as PolyA inh inactive, HSF1 inh -66.3 and AHR act inactive.
NCCCn1c(C(=O)c2cc(Cl)c(N)c(Cl)c2)c2ccc([N+](=O)[O-])cc2[n+]1[O-] was read as PolyA inh inactive, HSF1 inh inactive and AHR act 114.9.
`O=C1C(Cl)=C(NCCCO)C(=O)c2ccccc21` gave Hsp70 act inactive, PolyA inh inactive, PERK inh inactive, HSF1 inh inactive, STAT3 act inactive and AHR act inactive.
CC(Oc1ccccc1)C(=O)N=C1SC2CS(=O)(=O)CC2N1c1ccccc1 (stereo unspecified) was read as PolyA inh inactive, HSF1 inh inactive and AHR act inactive.
For CSc1nnc(NC(=O)c2nc(S(=O)(=O)Cc3cccc(C)c3)ncc2Cl)s1 the results were PolyA inh inactive, HSF1 inh inconclusive and AHR act inactive.
For Cc1cc(Cn2nc(-c3ccccc3)cc2C(=O)NCc2cccs2)on1 the results were PolyA inh inactive, HSF1 inh inactive and AHR act inactive.
For CN(C(=O)c1ccccc1C(=O)OCC(=O)Nc1ccc(S(N)(=O)=O)cc1)c1ccccc1 the results were PolyA inh inactive, HSF1 inh -78.7 and AHR act inactive.
`O=C1C=C(c2ccc3c(c2)OCO3)CCC1` gave PolyA inh inactive, HSF1 inh inactive and AHR act inactive.
For CC1CC1c1ccc(/C=C(\C#N)C(=O)Nc2ccc(Cl)cc2Cl)o1 (stereo unspecified) the results were Hsp70 act inactive, PolyA inh inactive, PERK inh inactive, HSF1 inh inactive, STAT3 act inactive and AHR act inactive.
Screening O=C1C(Cl)=C(N2CCCCC2)C(=O)N1c1ccccc1Cl returned Hsp70 act inactive, PolyA inh inactive, PERK inh inactive, HSF1 inh inactive, STAT3 act inactive and AHR act inactive.
`O=C(O)c1cnc(-c2ccccc2)nc1Sc1ccccc1Cl` gave Hsp70 act inactive, PolyA inh inactive, PERK inh inactive, HSF1 inh inactive, STAT3 act 135 and AHR act inactive.
For CCc1ccc(C(=O)Cn2ncc(Cl)c(Cl)c2=O)cc1 the results were Hsp70 act inactive, PolyA inh inactive, PERK inh inactive, HSF1 inh -80, STAT3 act inactive and AHR act inactive.
`CCn1c(=O)c(C(=O)NNC(=O)c2ccccc2F)c(O)c2ccccc21` gave PolyA inh inactive, HSF1 inh inactive and AHR act inactive.
Screening O=C(Nc1nc2c(Cl)c(Cl)ccc2s1)C1CC1 returned PolyA inh inactive, HSF1 inh inactive and AHR act 48.
Screening Oc1ccc(N=Nc2c(O)ccc3ccccc23)cc1 returned Hsp70 act inactive, PolyA inh inactive, PERK inh inactive, HSF1 inh inactive, STAT3 act inactive and AHR act 79.3.
Cc1cccn2c(N)c(-c3ccccc3)nc12 was read as Hsp70 act inactive, PolyA inh inactive, PERK inh inactive, HSF1 inh inactive, STAT3 act 134 and AHR act inactive.
`CN1CCN(c2ccccc2NC(=O)c2cc(Br)ccc2Cl)CC1` gave Hsp70 act inactive, PolyA inh inactive, PERK inh inactive, HSF1 inh inactive, STAT3 act inactive and AHR act 55.1.
Screening N#CC1=C(N)NC(SCC(=O)O)=C(C#N)C12CCCC2 returned Hsp70 act inactive, PolyA inh inactive, PERK inh inactive, HSF1 inh inactive, STAT3 act inactive and AHR act inactive.
Screening COc1cc2c(cc1OC)C(c1ccc(-c3ccc(Cl)c(Cl)c3)o1)=NCC2 returned Hsp70 act inactive, PolyA inh inactive, PERK inh inactive, HSF1 inh inactive, STAT3 act inactive and AHR act 63.3.
